Assay: Toxicity liver stage against HepG2, at 10uM
Format: cell-based
Design: test concentration 10 uM, cell line HepG2-A16-CD81EGFP
Settings: human, HepG2-A16-CD81EGFP cells; read-out: INHIBITION
Procedure, shortened: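 Uninfected HepG2-A16-CD81EGFP cells, 3 × 10^3 per well, 1536-well, plated on prespotted compound at 10 μM final, parasite-free screening media added to match infected plates; puromycin 10 μM positive, DMSO 0.5% negative; run in parallel with 48 h PbLuc assay at 37 °C, 5% CO2; viability by CellTiter-Glo luminescence, normalized to controls.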

Compound	cytotoxicity at 10 µM [%]
CN1CC(=O)N(c2ccsc2)CC12CCN(S(C)(=O)=O)C2 (stereo unspecified)	-26.1
Cc1cnn(C(C)C(=O)NCC2CCN(c3cnn(C)c(=O)c3)CC2)c1 (stereo unspecified)	2.81
CCn1cc(C2=CCN(CCCOc3ccccc3)CC2)cn1	-9.98
CN(CC(=O)NC(C)(C)C)Cc1nc(-c2ccccc2)c[nH]1	-2.23
NC(=O)C1CCCN(Cc2c(-c3ccco3)[nH]c3ncccc23)C1 (stereo unspecified)	3.91
CCC(NC(=O)c1cc(CC(C)C)nn1C)c1ccnn1C (stereo unspecified)	-146
Cc1ccc(-c2nc(C(=O)N(C)C3CCN(C)CC3)cs2)c(C)c1	-7.07
COc1ccc(-c2nc(CNCCn3cccn3)cs2)cc1	-1.17
COc1ccc(Nc2ncccc2C#N)cc1N1CCCC1=O	6.86
C1CN(CCN2CCOCC2)CCN1	-11.5
O=C1CCC2(CCNCC2)CN1Cc1nncn1CCc1ccccc1	-10.1
FC(F)(F)c1ccccc1CCC1CCCN(Cc2cscn2)C1 (stereo unspecified)	2.28
CN(CCc1cnn(C)c1)C(=O)CN1C(=O)OC[C@@H]1c1ccccc1	-41.7
COc1ccccc1NC(=O)NCCCC(=O)Nc1cn[nH]c1	-9.55
Cc1nc(CN2CCCN(C(=O)C3(C#N)CCCCC3)CC2)cs1	-9.98
Cc1cc(F)ccc1CN1CCC(O)(CN2CCCCC2)C1 (stereo unspecified)	14.8
CN(CCCc1cc(-c2cccc(F)c2)n[nH]1)C(=O)Cn1cncn1	-129
CN(C)CCO[C@@H]1CC[C@H]2[C@H]1OCCN2C(=O)COc1ccccc1	-4.84
N#Cc1cc(C#N)c(SCC(=O)NCc2ccc(F)cc2)nc1N	0.0723
COc1ccc(NC(=O)c2ccc(CN3CC[C@H](O)C3)cc2)c(OC)n1	6.21
COc1ccc(CN(C)CC2(O)CCNC2)cc1 (stereo unspecified)	-1.68

Compound	cytotoxicity at 10 µM [%]
O=C1NCC[C@]12CN(Cc1cccnc1)C[C@H]2c1ccccc1	-137
Cn1ncc2c1C(COCC1CC1)CN(S(C)(=O)=O)C2 (stereo unspecified)	-73.6
O=C(Nc1cccc(N2CCCC2)c1)N[C@H](CCO)c1ccccc1	-4.52
N#Cc1cccc(CN2C[C@@H](NC(=O)C3CC3)[C@H]3OCCC[C@H]32)c1	6.44
OCCN1CCOC2(CCCN(c3ncccn3)C2)C1 (stereo unspecified)	9.55
Cc1csc(N2CCN(C(=O)c3ccc(C)s3)CC2)n1	-24.3
Cc1ccccc1C1(CNC(=O)CCN2C(=O)CCC2=O)CC1	-11.8
c1ccc2sc(N3CCC4(CCCN4Cc4ncc[nH]4)CC3)nc2c1	9.3
Cc1cccc(C(=O)N(C)C2CCN(c3ccccn3)CC2)c1C	1.84
COc1ccc(C(C(=O)O)N2CCCN(C3CCCC3)CC2)cc1OC (stereo unspecified)	7.44
CC(C)COC(C)C(=O)N1CCC(C)CC1 (stereo unspecified)	2.95
CC[C@@H](C)[C@H](NC(=O)Cn1ccc2c(Cl)cccc21)C(=O)O	2.88
O=C(C1CCCC1)N1C[C@@H](c2ccsc2)[C@@H]2CN(C3CCCC3)CC[C@@H]21	4.79
COc1ccc(N(c2ccccc2)c2ccc(C(=O)O)s2)cc1	-1.5
O=C(Nc1cccnc1N1CCSCC1)c1cc2c(s1)CCCCC2	-3.25
COCCOCC(=O)Nc1ccc(C)cc1F	-3.81
CN(C)C(=O)N1C[C@H]2CC[C@@H](C1)N(Cc1nnc(C3CC3)o1)C2	0.266
CC(C)(C)[S+]([O-])CCNC(=O)c1csc(NC2CC2)n1 (stereo unspecified)	13.4
Cc1cc(C)c(CNC(=O)N(C)Cc2ccc(F)cc2)c(=O)[nH]1	-9.12
CCO[C@@H]1CCN(C(=O)c2ccnnc2)[C@@H]1Cc1cnn(C)c1	-62.8
CN(C)C(=O)COCC1CN(Cc2cccs2)Cc2ncn(C)c21 (stereo unspecified)	13.1

Compound	cytotoxicity at 10 µM [%]
Cc1ncc(CN2CCOC(c3ccc(-c4cc[nH]n4)cn3)C2)s1 (stereo unspecified)	-16.5
COc1ccccc1-n1nc(CC(C)C)nc1CSc1nnc(N)s1	1.62
O=C1CO[C@@H]2CN(Cc3cccnc3)C[C@H]2N1Cc1ccncc1	-77.6
Cc1noc(C2CCN(Cn3cc(Br)cn3)CC2)n1	0.277
Cc1ccc(F)c(NCC(C)(C)S(C)(=O)=O)c1	-7.6
COc1c(C2CCCN2Cc2cc(C)no2)c(C)nn1C (stereo unspecified)	-7.25
Cc1ccnc(OC[C@]23COC[C@H]2CN(C(=O)c2ccnn2C)C3)n1	3.16
CCCC(=O)N1CCC(c2cc3cccnc3c(O)n2)CC1	-3.63
O=C1CCCN1Cc1nnc2n1CCN(Cc1ccco1)CC2	3.39
O=C(c1ccnc(-n2cnnc2)c1)N1CCCC2(CCNC2)C1 (stereo unspecified)	-19.1
CCC(=O)N1CCC2(C=C(C(=O)N3CCCC3)c3ccccc32)CC1	-92.8
CCOc1cccc(NS(=O)(=O)c2cc(C)c(C(=O)O)s2)c1	-5.28
Cc1nc(CN2CCCN(CCOc3ccc(C#N)cc3)CC2)no1	-5.93
COc1ccc(CN2CCN(C(C)=O)CC2)cc1SC(F)(F)F	7.31
CCN(CC(=O)N(C)C)C(=O)c1ccc(-c2nc(C)cs2)cc1	6.98
Cc1nc(CN2CCc3c(nc(C4CC4)n3C)C2)nc2ccccc12	7.36
CCc1ncc2c(n1)CN(C(=O)COC)C2	-19.4
Cc1cc(NCCO)nc(-c2ccccc2O)n1	14.1
CCN(CC)CCn1c(=O)oc2ccccc21	2.96
O=C(C1CCCO1)N1CCC(n2cc(-c3ccsc3)nn2)CC1 (stereo unspecified)	-4.18
CC(C)NC(=O)N1CCCC2(CC(C(=O)Nc3ccccc3)=NO2)C1 (stereo unspecified)	-3.36

Compound	cytotoxicity at 10 µM [%]
COc1ccc(CN(Cc2c[nH]cn2)CC2CCCO2)c(OC)c1 (stereo unspecified)	-26
COCCOc1ccccc1CNCc1c(C)nn(C)c1N(C)C	-5.65
Nc1nc(CN2CCOC(Cn3cncn3)C2)nc2ccccc12 (stereo unspecified)	-0.734
CN(Cc1nncn1C)c1nccc(N2CCC(O)CC2)n1	-1.78
Cc1nn(Cc2ccc(C(=O)NCCCN3CCCC3=O)o2)c(C)c1Br	9.35
Cc1nc(O)c2nnn(C[C@H]3CCCN3C(=O)C(C)(C)C)c2n1	3.25
COc1c(Cl)cc(C(=O)NCc2n[nH]c(C)n2)cc1Cl	1.42
O=C(O)C1(Cc2cccc(Cl)c2)CCCN(c2ncnc3[nH]ccc23)C1 (stereo unspecified)	3.63
O=C(NC1CC1)[C@H]1C[C@H]2OCC[C@H]2N(Cc2ccc(F)cc2)C1	3.62
O=C(O)c1ccn(-c2ccc(NC(=O)c3ccccc3Cl)cc2)n1	-140
Cc1cc(C)nc(N2Cc3cnn(Cc4ccc(F)cc4)c3C2)n1	25.2
CCC(C)[C@H](N)c1nnc(SCC(=O)Nc2ccc(Br)cc2)o1 (stereo partly specified)	-3.48
COCC1CC2(CCN(CC3CC3)CC2)CN1c1ncccn1 (stereo unspecified)	14.1
CC(C)(C)NC(=O)C1CSCN1S(=O)(=O)c1ccccc1S(C)(=O)=O (stereo unspecified)	-4.04
CCCOCC(=O)N1CCc2nc(NC)nc(C(=O)N3CCCC3)c2C1	-109
CN(Cc1n[nH]c(=O)n1Cc1ccccc1F)S(C)(=O)=O	-4.98
O=C1OCCN1CC(=O)N1C[C@@H]2CC[C@H]1CN(Cc1cscn1)C2	-5.41
Cc1cc(-n2c(C)cn(CN(C)CC3CC3)c2=O)no1	-2.95

Reference: ChEMBL document CHEMBL4513216, “Probing the Open Global Health Chemical Diversity Library for Multistage-Active Starting Points for Next-Generation Antimalarials” (ACS Infect Dis, 2020)
